Experiment [1] concerns the target Cannabinoid receptor 1 (Homo sapiens) (UniProt P21554). Nature of the experiment: Negative allosteric modulator activity at CB1 receptor (unknown origin) expressed in HEK293 cell membrane assessed as equilibrium dissociation constant using [3H]-CP55940 as radiolabelled orthosteric agonist incubated for 60 mins by liquid scintillation counting analysis. The class given is cell membranes. Particulars: filed as negative allosteric modulator. Put shortly: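 HEK293 cells transiently transfected with CB1 (calcium phosphate), harvested at 24 h; membranes from nitrogen cavitation and 100,000 g pellet, kept in TME buffer (pH 7.4) with 7% sucrose. 4 µg membrane incubated 60 min with [3H]CP55940 at about its Kd in TME plus 0.1% fatty acid-free BSA. Nonspecific binding taken with 1 µM unlabeled CP55,940; filtration on GF/C. At least three experiments, each in duplicate.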

The target is the same in experiment [2]. Put plainly: Negative allosteric modulator activity at CB1 receptor (unknown origin) expressed in HEK293 cell membrane assessed as reduction in CP55,940-induced [35S]GTPgammaS binding incubated for 60 mins by liquid scintillation counting analysis. It counts as functional, cell membranes. Particulars: filed as negative allosteric modulator, dose 3.2-10 µM. (In general: GTPγS resists hydrolysis and so accumulates on activated G proteins.)

For experiment [3] the target is unchanged. Nature of the experiment: Negative allosteric modulator activity at CB1 receptor (unknown origin) expressed in HEK293 cell membrane assessed as reduction in CP55,940-induced [35S]GTPgammaS binding by measuring Emax of CP55,940 at 3.2 uM incubated for 60 mins by liquid scintillation counting analysis (reference value: 68.9 +/-1.7 fmol/mg). It counts as functional, cell membranes. To be noted: filed as negative allosteric modulator.

For experiment [4] the target is unchanged. Nature of the experiment: Negative allosteric modulator activity at CB1 receptor (unknown origin) expressed in HEK293 cell membrane assessed as reduction in CP55,940-induced [35S]GTPgammaS binding at 10 uM incubated for 60 mins by liquid scintillation counting analysis. It counts as functional, cell membranes. Particulars: filed as negative allosteric modulator.

Among the data in ChEMBL document CHEMBL4715743, “Synthesis and biological evaluation of indole-2-carboxamides bearing photoactivatable functionalities as novel allosteric modulators for the cannabinoid CB1 receptor” (Eur J Med Chem, 2016) are Kb, inhibition and Emax values, retold here.

Cannabinoid receptor 1 (Homo sapiens), sequence (P21554 whole entry): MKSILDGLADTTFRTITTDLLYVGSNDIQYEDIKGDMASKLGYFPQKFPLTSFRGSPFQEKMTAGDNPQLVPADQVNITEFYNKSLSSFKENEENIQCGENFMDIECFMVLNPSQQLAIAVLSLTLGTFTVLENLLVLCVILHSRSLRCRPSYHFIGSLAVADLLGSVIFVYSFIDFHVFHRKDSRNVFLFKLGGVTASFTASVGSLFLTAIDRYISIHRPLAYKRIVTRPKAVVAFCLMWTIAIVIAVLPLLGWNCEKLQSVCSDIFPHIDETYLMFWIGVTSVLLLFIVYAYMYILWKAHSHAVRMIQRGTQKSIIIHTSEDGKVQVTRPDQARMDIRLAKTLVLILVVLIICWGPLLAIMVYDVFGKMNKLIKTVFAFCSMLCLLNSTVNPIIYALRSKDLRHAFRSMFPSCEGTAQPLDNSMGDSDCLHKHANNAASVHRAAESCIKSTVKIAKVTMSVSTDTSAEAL

On to `CCCCCCc1c(C(=O)NCCc2ccc(N=[N+]=[N-])cc2)[nH]c2ccc(Cl)cc12`, for which, in experiment [1], the Kb came to 314 nM. The results for the inhibition entry in experiment [2] and in experiment [4] were “Dose-dependent effect” and 100%, respectively. Further, in experiment [3], the Emax came to 34.1 fmol/mg.
Take `[N-]=[N+]=NCc1c(C(=O)NCCc2ccc(N3CCCCC3)cc2)[nH]c2ccc(Cl)cc12`: the Kb in experiment [1] amounted to 784 nM.
As for `CCc1c(C(=O)NCCc2ccc(C(=O)c3ccccc3)cc2)[nH]c2ccc(Cl)cc12`, the Kb in experiment [1] worked out at 254 nM. The inhibition entry was “Dose-dependent effect” in experiment [2] and 100% in experiment [4]. In addition, the Emax in experiment [3] came to 41.3 fmol/mg.
For `CCCCCc1c(C(=O)NCCc2ccc(C(=O)c3ccccc3)cc2)[nH]c2ccc(Cl)cc12`, the Kb in experiment [1] amounted to 559 nM. Also, the inhibition result in experiment [2] is “Dose-dependent effect”; in experiment [4], 100%. For the same compound, the Emax in experiment [3] amounted to 27 fmol/mg.
As to `CCCCCCc1c(C(=O)NCCc2ccc(C3(C(F)(F)F)N=N3)cc2)[nH]c2ccc(Cl)cc12`, in experiment [1], the Kb was 3280 nM.
Consider `[N-]=[N+]=NCc1c(C(=O)NCCc2ccc(C(=O)c3ccccc3)cc2)[nH]c2ccc(Cl)cc12`, for which the Kb in experiment [1] was found to be 6310 nM.
Regarding `CN(C)c1ccc(CCNC(=O)c2[nH]c3ccc(Cl)cc3c2CN=[N+]=[N-])cc1`, the Kb in experiment [1] was 200 nM. Besides, the inhibition result in experiment [2] is “Dose-dependent effect”; in experiment [4] it was 100%. Moreover, the Emax in experiment [3] was 31.1 fmol/mg.

In general, inhibition refers to the drop in the measured response relative to a control, in per cent.
